Laboratory results taken from ChEMBL document CHEMBL5042558, “Selective Macrocyclic Inhibitors of DYRK1A/B” (ACS Med Chem Lett, 2022).
The source made the active and inactive calls. The calls are words filed in the database; no cut-off is given here.

Key:
[1] = tested on: CAL-27; test: Induction of apoptosis in human CAL-27 cells assessed as increase in cleaved-PARP level at 1 uM after 24 hrs by Immunoblot analysis relative to control; assay type: functional
[2] = tested on: CAL-27; test: Induction of apoptosis in human CAL-27 cells assessed as increase in cleaved-PARP level at 10 uM after 24 hrs by Immunoblot analysis relative to control; assay type: functional
[3] = tested on: CAL-27; test: Induction of apoptosis in human CAL-27 cells assessed as PARP level at 1 uM after 24 hrs by Immunoblot analysis relative to control; assay type: functional
[4] = tested on: CAL-27; test: Induction of apoptosis in human CAL-27 cells assessed as PARP level at 10 uM after 24 hrs by Immunoblot analysis relative to control; assay type: functional
[5] = tested on: CAL-27; test: Induction of apoptosis in human CAL-27 cells assessed as BCL-xL level at 1 uM after 24 hrs by Immunoblot analysis relative to control; assay type: functional
[6] = tested on: CAL-27; test: Induction of apoptosis in human CAL-27 cells assessed as BCL-xL level at 10 uM after 24 hrs by Immunoblot analysis relative to control; assay type: functional
[7] = tested on: FaDu; test: Antiproliferative activity against human FaDu cells assessed as reduction in cell viability at 10 uM measured after 72 hrs by Celltiter-Glo luminescent assay; assay type: functional
[8] = tested on: HEK-293T; test: Antiproliferative activity against human HEK293T cells assessed as reduction in cell viability at 10 uM measured after 72 hrs by Celltiter-Glo luminescent assay; assay type: toxicity, cell-based
[9] = tested on: CAL-27; test: Induction of apoptosis in human CAL-27 cells assessed as decrease in AKT phosphorylation at S473 residue at 0.5 uM after 24 hrs by Immunoblot analysis relative to control; assay type: functional; parameters: scale not given: the % may be the effect or the level left
[10] = tested on: CAL-27; test: Induction of apoptosis in human CAL-27 cells assessed as decrease in AKT phosphorylation at S473 residue at 1 uM after 24 hrs by Immunoblot analysis relative to control; assay type: functional; parameters: scale not given: the % may be the effect or the level left
[11] = tested on: CAL-27; test: Induction of apoptosis in human CAL-27 cells assessed as decrease in AKT phosphorylation at S473 residue at 5 uM after 24 hrs by Immunoblot analysis relative to control; assay type: functional; parameters: scale not given: the % may be the effect or the level left
[12] = tested on: CAL-27; test: Induction of apoptosis in human CAL-27 cells assessed as decrease in AKT phosphorylation at S473 residue at 10 uM after 24 hrs by Immunoblot analysis relative to control; assay type: functional; parameters: scale not given: the % may be the effect or the level left
[13] = tested on: CAL-27; test: Induction of apoptosis in human CAL-27 cells assessed as decrease in FOXO3A phosphorylation at serine 253 residue at 0.5 uM after 24 hrs by Immunoblot analysis relative to control; assay type: functional; parameters: scale not given: the % may be the effect or the level left
[14] = tested on: CAL-27; test: Induction of apoptosis in human CAL-27 cells assessed as decrease in FOXO3A phosphorylation at serine 253 residue at 1 uM after 24 hrs by Immunoblot analysis relative to control; assay type: functional; parameters: scale not given: the % may be the effect or the level left
[15] = tested on: CAL-27; test: Induction of apoptosis in human CAL-27 cells assessed as decrease in FOXO3A phosphorylation at serine 253 residue at 5 uM after 24 hrs by Immunoblot analysis relative to control; assay type: functional; parameters: scale not given: the % may be the effect or the level left
[16] = tested on: CAL-27; test: Induction of apoptosis in human CAL-27 cells assessed as decrease in FOXO3A phosphorylation at serine 253 residue at 10 uM after 24 hrs by Immunoblot analysis relative to control; assay type: functional; parameters: scale not given: the % may be the effect or the level left
[17] = biological target: Cyclin-dependent kinase 8 (Homo sapiens) (UniProt P49336); test: Inhibition of CDK8 (unknown origin) in human CAL-27 cells measured after 6 hrs by select screen kinase assay; assay type: cell-based
Summary of the method: (§1)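 Cellular kinase profiling by KiNativ in CAL27 head and neck squamous carcinoma cells. Cells were treated with compound at 1 μM for 6 h, then kinase engagement was profiled across the kinome by KiNativ.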

[18] = biological target: Cyclin-dependent kinase 19 (Homo sapiens) (UniProt Q9BWU1); test: Inhibition of […] (unknown origin) in human CAL-27 cells measured after 6 hrs by select screen kinase assay; assay type: cell-based; summary of the method: as §1
[19] = biological target: Dual specificity tyrosine-phosphorylation-regulated kinase 1B (Homo sapiens, UniProt Q9Y463); test: Inhibition of DYRK1B (unknown origin) measured after 6 hrs in presence of ATP by Z'-LYTE assay
[20] = biological target: Receptor-type tyrosine-protein kinase FLT3 (Homo sapiens, UniProt P36888); test: Inhibition of FLT3 (unknown origin) at 1 uM by kinome scan method
[21] = biological target: Myosin light chain kinase, smooth muscle (Homo sapiens, UniProt Q15746); test: Inhibition of MYLK (unknown origin) at 1 uM by kinome scan method
[22] = Half life in C57BL/6 mouse at 5 mg/kg, iv measured upto 8 hrs by LC-MS/MS analysis; assay type: ADME, organism-based; details: in vivo
[23] = Half life in C57BL/6 mouse at 10 mg/kg, po measured upto 8 hrs by LC-MS/MS analysis; assay type: ADME, organism-based; details: in vivo
[24] = AUC (0-infinity) in C57BL/6 mouse at 5 mg/kg, iv measured upto 8 hrs by LC-MS/MS analysis; assay type: ADME, organism-based; parameters: route intravenous, dose 5 mg/kg, time <=8; details: in vivo
[25] = AUC (0-infinity) in C57BL/6 mouse at 10 mg/kg, po measured upto 8 hrs by LC-MS/MS analysis; assay type: ADME, organism-based; parameters: route oral, dose 10 mg/kg, time <=8; details: mouse, in vivo, 8 h
[26] = Clearance in C57BL/6 mouse at 5 mg/kg, iv measured upto 8 hrs by LC-MS/MS analysis; assay type: ADME, organism-based; details: in vivo
[27] = Cmax in C57BL/6 mouse at 10 mg/kg, po measured upto 8 hrs by LC-MS/MS analysis; assay type: ADME, organism-based; parameters: route oral, dose 10 mg/kg, time <=8; details: in vivo
[28] = Oral bioavailability in C57BL/6 mouse at 10 mg/kg measured upto 8 hrs by LC-MS/MS analysis; assay type: ADME, organism-based; details: mouse, in vivo, 10 mg/kg, 8 h

Dual specificity tyrosine-phosphorylation-regulated kinase 1B, sequence (Q9Y463 whole entry): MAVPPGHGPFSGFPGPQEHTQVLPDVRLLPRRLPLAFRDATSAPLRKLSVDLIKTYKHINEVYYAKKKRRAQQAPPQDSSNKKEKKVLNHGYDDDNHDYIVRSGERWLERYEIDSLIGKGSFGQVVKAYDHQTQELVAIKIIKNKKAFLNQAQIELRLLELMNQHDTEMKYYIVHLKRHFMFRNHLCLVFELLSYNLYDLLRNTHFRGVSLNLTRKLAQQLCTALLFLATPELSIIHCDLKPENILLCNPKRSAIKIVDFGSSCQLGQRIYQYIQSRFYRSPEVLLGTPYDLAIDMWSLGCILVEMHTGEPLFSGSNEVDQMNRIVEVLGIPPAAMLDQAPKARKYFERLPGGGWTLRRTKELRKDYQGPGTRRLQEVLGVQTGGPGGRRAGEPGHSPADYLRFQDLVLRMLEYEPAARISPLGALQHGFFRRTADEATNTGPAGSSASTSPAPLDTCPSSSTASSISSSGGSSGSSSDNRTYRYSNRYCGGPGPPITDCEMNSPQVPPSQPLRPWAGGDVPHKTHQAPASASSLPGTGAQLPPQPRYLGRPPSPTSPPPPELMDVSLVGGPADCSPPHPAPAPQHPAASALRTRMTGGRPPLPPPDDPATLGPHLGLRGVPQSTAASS
Receptor-type tyrosine-protein kinase FLT3, sequence (P36888 whole entry): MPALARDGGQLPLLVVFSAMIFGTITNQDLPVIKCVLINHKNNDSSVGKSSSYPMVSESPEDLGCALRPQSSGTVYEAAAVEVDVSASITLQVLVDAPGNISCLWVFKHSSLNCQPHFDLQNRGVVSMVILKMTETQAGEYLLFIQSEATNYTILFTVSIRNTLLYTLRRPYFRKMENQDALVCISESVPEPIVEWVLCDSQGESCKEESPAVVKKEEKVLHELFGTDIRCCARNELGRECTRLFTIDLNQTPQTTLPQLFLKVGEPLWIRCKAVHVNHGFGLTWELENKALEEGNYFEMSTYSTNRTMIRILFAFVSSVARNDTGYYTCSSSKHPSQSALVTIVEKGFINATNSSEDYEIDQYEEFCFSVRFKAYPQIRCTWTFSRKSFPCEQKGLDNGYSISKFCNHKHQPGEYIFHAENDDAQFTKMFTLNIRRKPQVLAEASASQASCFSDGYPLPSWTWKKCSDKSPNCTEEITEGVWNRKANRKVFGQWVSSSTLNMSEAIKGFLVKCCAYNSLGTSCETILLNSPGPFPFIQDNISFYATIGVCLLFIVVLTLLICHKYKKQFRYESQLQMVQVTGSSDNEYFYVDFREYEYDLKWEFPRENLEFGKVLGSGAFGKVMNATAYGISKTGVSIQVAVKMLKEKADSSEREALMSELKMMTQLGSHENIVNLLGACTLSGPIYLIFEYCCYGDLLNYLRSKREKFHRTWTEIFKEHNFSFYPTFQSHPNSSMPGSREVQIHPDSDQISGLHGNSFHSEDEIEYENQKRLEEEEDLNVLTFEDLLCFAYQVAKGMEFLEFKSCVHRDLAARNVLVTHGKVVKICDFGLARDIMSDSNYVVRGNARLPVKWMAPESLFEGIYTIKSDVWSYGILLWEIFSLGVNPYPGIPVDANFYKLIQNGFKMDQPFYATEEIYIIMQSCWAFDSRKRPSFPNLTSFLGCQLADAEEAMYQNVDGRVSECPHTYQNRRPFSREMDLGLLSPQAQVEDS
Cyclin-dependent kinase 8 (Homo sapiens), sequence (P49336 whole entry): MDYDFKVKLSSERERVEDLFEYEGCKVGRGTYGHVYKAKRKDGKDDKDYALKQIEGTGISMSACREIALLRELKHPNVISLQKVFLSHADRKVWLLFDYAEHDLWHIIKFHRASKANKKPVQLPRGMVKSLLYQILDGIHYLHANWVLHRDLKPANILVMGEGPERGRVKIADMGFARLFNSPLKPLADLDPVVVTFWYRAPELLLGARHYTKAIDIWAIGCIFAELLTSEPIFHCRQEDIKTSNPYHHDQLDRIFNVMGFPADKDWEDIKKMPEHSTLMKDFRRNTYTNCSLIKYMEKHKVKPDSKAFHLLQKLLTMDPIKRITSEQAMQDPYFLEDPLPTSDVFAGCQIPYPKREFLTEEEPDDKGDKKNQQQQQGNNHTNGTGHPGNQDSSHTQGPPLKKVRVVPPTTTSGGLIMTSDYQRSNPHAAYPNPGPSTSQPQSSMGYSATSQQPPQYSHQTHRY
Myosin light chain kinase, smooth muscle, sequence (Q15746 whole entry): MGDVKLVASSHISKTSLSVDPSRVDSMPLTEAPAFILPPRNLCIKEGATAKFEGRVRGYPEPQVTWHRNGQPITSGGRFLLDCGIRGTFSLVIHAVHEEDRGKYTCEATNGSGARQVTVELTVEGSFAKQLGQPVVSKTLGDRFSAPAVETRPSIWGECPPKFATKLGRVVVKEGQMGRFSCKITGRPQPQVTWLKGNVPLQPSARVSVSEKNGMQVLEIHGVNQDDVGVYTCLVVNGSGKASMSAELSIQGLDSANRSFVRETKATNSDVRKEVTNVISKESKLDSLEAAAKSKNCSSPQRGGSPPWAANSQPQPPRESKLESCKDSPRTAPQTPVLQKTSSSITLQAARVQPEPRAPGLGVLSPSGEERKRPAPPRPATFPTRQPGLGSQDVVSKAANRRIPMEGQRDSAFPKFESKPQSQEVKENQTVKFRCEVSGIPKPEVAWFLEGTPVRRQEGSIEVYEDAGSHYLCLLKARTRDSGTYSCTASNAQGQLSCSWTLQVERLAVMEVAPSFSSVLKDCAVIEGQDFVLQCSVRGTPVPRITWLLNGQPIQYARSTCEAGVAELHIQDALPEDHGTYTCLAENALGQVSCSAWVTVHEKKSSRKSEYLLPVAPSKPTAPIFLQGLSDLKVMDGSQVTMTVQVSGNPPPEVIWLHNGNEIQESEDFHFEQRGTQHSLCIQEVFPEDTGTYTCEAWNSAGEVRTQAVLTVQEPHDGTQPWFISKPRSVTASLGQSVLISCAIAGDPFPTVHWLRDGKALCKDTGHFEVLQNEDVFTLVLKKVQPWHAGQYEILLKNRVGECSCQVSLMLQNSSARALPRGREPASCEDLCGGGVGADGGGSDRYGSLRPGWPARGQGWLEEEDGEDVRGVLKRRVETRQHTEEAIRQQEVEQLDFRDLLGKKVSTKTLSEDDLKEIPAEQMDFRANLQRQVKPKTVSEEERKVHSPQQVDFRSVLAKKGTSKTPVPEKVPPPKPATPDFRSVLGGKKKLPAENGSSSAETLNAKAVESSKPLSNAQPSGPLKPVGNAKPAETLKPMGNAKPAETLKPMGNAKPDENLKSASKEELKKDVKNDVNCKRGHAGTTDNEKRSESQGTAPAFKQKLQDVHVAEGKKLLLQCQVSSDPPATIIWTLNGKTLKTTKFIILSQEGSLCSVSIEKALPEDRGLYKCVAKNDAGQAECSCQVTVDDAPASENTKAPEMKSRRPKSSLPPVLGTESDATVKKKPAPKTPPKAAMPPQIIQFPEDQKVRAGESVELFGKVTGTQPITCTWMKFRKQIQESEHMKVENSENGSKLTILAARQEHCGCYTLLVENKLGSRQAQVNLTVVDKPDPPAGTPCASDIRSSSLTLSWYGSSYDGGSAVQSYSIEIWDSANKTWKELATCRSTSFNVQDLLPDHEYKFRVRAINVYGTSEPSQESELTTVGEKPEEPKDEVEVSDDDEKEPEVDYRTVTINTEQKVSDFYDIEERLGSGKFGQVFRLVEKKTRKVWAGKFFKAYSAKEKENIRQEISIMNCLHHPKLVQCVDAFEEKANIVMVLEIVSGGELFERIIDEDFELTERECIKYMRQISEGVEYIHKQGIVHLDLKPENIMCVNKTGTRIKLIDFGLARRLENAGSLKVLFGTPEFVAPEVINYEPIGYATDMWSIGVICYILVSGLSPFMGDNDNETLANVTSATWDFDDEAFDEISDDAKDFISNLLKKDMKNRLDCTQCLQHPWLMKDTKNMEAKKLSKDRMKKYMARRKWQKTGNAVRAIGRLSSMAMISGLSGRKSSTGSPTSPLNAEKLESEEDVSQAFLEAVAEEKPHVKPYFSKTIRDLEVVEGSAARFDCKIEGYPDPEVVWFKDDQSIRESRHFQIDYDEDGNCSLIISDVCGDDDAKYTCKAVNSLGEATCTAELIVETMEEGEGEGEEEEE
Cyclin-dependent kinase 19 (Homo sapiens), sequence (Q9BWU1 whole entry): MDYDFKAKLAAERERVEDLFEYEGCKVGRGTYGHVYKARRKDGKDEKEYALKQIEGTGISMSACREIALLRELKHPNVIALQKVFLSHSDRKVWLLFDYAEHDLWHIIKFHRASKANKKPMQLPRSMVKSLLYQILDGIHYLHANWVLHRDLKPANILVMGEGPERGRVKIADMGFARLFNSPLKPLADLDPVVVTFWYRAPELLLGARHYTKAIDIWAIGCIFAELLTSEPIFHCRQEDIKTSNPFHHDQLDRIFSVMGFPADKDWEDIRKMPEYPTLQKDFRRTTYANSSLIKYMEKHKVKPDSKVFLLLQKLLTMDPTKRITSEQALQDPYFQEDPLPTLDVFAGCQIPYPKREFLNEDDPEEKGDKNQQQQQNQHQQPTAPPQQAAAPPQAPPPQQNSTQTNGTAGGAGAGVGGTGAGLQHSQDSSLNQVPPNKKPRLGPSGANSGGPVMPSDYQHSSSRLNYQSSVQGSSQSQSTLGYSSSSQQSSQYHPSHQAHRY

In the case of COc1c2c(nn1C)CN(C(C)C)C(=O)CCCn1cc(c(C(F)(F)F)n1)-c1c[nH]c3ncc-2cc13, the Activity [1] is reported as 140%, the Activity [2] is reported as 538% and the Activity [3] is reported as 110%. The Activity [4] was 112%, the Activity [5] was 130% and the Activity [6] was 84%.
In the case of COc1ccc2c(c1)[nH]c1c(C)nccc12 [HARMINE], the Activity [1] is reported as 139%, the Activity [2] is reported as 210% and the Activity [7] is reported as “inactive”. The Activity [8] was “Active”, the Activity [3] was 113% and the Activity [4] was 141%. It also gave an Activity [5] of 92%, an Activity [6] of 93% and an Activity [9] of 64%. The Activity [10] was 93%, the Activity [11] was 133% and the Activity [12] was 143%. It also gave an Activity [13] of 82%, an Activity [14] of 107% and an Activity [15] of 110%. For the same molecule, the Activity [16] was 90%, the inhibition [17] was “Active” and the inhibition [18] was “Active”.
With CN1Cc2nn(C)c(C#N)c2-c2cc3c(c[nH]c3nn2)-c2cn(nc2C(F)(F)F)CCCC1=O the IC50 [19] was 3.05 µM.
For CN1Cc2nn(C)c(C#N)c2-c2cnc3[nH]cc(c3c2)-c2cn(nc2C(F)(F)F)CCCC1=O, the IC50 [20] was 0.354 µM, the IC50 [21] was 0.334 µM and the Activity [8] was “Non-Toxic”. It also gave a half-life [22] of 0.3 h, a half-life [23] of 2 h and an AUC [24] of 0.5049 µg·h/mL. The AUC [25] was 0.0236 µg·h/mL, the clearance [26] was 10 L/h/kg and the Cmax [27] was 11.6 µM. The F [28] was 1.1%.
With CN1Cc2nn(C)cc2-c2cnc3[nH]cc(c3c2)-c2cnn(c2)CCCCC1=O the IC50 [19] was 0.15 µM.
Work on CN1Cc2nn(C)c(C#N)c2-c2cnc3[nH]nc(c3c2)-c2cn(nc2C(F)(F)F)CCCC1=O yielded an IC50 [19] of 0.929 µM.
